Converted amounts (≈) assume the structure as drawn.
Tests used:
[1] = tested on: Mycobacterium tuberculosis; assay: Antitubercular activity against Mycobacterium tuberculosis H37Rv in GAS medium after 4 days by microplate alamar blue assay; format: functional; conditions: 96 h
Outline: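 Replicating M. tuberculosis H37Rv grown in GAS (glycerol–alanine–salts) medium. MIC determined by microplate Alamar Blue assay (MABA).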

[2] = tested on: Mycobacterium tuberculosis; assay: Antitubercular activity against Mycobacterium tuberculosis H37Rv in 7H12 medium after 4 days by microplate alamar blue assay; format: functional; conditions: 96 h
Outline: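 Replicating M. tuberculosis H37Rv tested in Middlebrook 7H12 medium, which lacks glycerol and uses palmitic acid as carbon source. MIC read by microplate Alamar Blue assay (MABA).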

[3] = tested on: Mycobacterium tuberculosis; assay: Antitubercular activity against Mycobacterium tuberculosis H37Rv in 7H12 medium incubated for 10 days in anaerobic condition followed by incubation for 48 hrs in aerobic condition by low oxygen recovery assay; format: functional
Outline: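 Non-replicating M. tuberculosis H37Rv tested in 7H12 medium (palmitic acid carbon source, no glycerol) under low-oxygen conditions by the low-oxygen-recovery assay (LORA), which models persistence or latency. Read-out is MIC.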

Vero = assay: Cytotoxicity against african green monkey Vero cells after 72 hrs by MTS assay; format: cell-based; conditions: Chlorocebus sabaeus
Outline: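 African green monkey kidney VERO cell line; toxicity read as half-maximal inhibitory concentration (IC50). Each reported value is the average of three individual measurements, rounded to the nearest dilution.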

[4] = Selectivity ratio of IC50 for african green monkey Vero cells to MIC for Mycobacterium tuberculosis H37Rv in GAS medium; format: functional

Compound | MIC [1] [µM] | other results
COC(=O)/C(=C/c1ccccc1)CSC(=N)Nc1ccccc1 | 16 (≈ 5.22 µg/mL) | –
COC(=O)/C(=C/c1ccc([N+](=O)[O-])cc1)CN=[N+]=[N-] | 4 (≈ 1.05 µg/mL) | MIC [2]: > 32 µM; MIC [3]: 16 µM (≈ 4.2 µg/mL); IC50 (Vero): > 64 µM
COC(=O)/C(=C/c1ccccc1[N+](=O)[O-])CN=[N+]=[N-] | 64 (≈ 16.8 µg/mL) | –
COC(=O)/C(=C/C=C/c1ccccc1)CN=[N+]=[N-] | 64 (≈ 15.6 µg/mL) | –
COC(=O)/C(=C/c1ccc2c(c1)OCO2)CN=[N+]=[N-] | 64 (≈ 16.7 µg/mL) | –
COC(=O)/C(=C/c1ccc(OC)cc1)CN=[N+]=[N-] | > 128 | –
COC(=O)/C(=C/c1ccccc1)CN=[N+]=[N-] | > 128 | –
COC(=O)/C(=C/c1ccc2ccccc2c1)CN=[N+]=[N-] | > 128 | –
COC(=O)/C(=C/c1ccc(Cl)cc1)CN=[N+]=[N-] | > 128 | –
COC(=O)/C(=C/c1ccccc1Cl)CN=[N+]=[N-] | > 128 | –
COC(=O)/C(=C/c1ccc(Cl)cc1Cl)CN=[N+]=[N-] | > 128 | –
COC(=O)/C(=C/c1ccc([N+](=O)[O-])cc1)CSC#N | > 128 | –
COC(=O)/C(=C/c1ccccc1[N+](=O)[O-])CSC#N | 8 (≈ 2.23 µg/mL) | –
COC(=O)/C(=C/C=C/c1ccccc1)CSC#N | > 128 | –
COC(=O)/C(=C/c1ccc2c(c1)OCO2)CSC#N | > 128 | –
COC(=O)/C(=C/c1ccc(OC)cc1)CSC#N | 16 (≈ 4.21 µg/mL) | –
COC(=O)/C(=C/c1ccc(OC)c(OC)c1)CSC#N | 16 (≈ 4.69 µg/mL) | –
COC(=O)/C(=C/c1ccccc1)CSC#N | 1 (≈ 0.233 µg/mL) | –
COC(=O)/C(=C/c1ccc2ccccc2c1)CSC#N | 0.25 (≈ 0.0708 µg/mL) | MIC [2]: 32 µM (≈ 9.07 µg/mL); MIC [3]: 16 µM (≈ 4.53 µg/mL); Selectivity ratio [4]: >100; IC50 (Vero): 32 µM
COC(=O)/C(=C/c1ccc(C)cc1)CSC#N | 0.5 (≈ 0.124 µg/mL) | MIC [2]: 8 µM (≈ 1.98 µg/mL); MIC [3]: 16 µM (≈ 3.96 µg/mL); IC50 (Vero): 32 µM
COC(=O)/C(=C/c1ccc(Cl)cc1)CSC#N | 0.25 (≈ 0.0669 µg/mL) | MIC [2]: 8 µM (≈ 2.14 µg/mL); MIC [3]: 8 µM (≈ 2.14 µg/mL); IC50 (Vero): 16 µM

Compound | MIC [1] [µM] | other results
COC(=O)/C(=C/c1ccccc1Cl)CSC#N | > 128 | –
COC(=O)/C(=C/c1ccc(Cl)cc1Cl)CSC#N | > 128 | –
COC(=O)/C(=C/c1ccccc1Br)CSC#N | 0.25 (≈ 0.078 µg/mL) | MIC [2]: 8 µM (≈ 2.5 µg/mL); MIC [3]: 4 µM (≈ 1.25 µg/mL); Selectivity ratio [4]: >100; IC50 (Vero): 32 µM
COC(=O)/C(=C/c1ccc(Br)cc1)CSC#N | 0.25 (≈ 0.078 µg/mL) | MIC [2]: 16 µM (≈ 5 µg/mL); MIC [3]: 16 µM (≈ 5 µg/mL); Selectivity ratio [4]: >100; IC50 (Vero): 32 µM
COC(=O)/C(=C/c1ccc(F)cc1)CSC#N | 0.5 (≈ 0.126 µg/mL) | MIC [2]: 16 µM (≈ 4.02 µg/mL); MIC [3]: 16 µM (≈ 4.02 µg/mL); IC50 (Vero): 32 µM
COC(=O)/C(=C/c1ccc([N+](=O)[O-])cc1)CSC(=N)N | 8 (≈ 2.36 µg/mL) | MIC [2]: 64 µM (≈ 18.9 µg/mL)
COC(=O)/C(=C/c1ccc2c(c1)OCO2)CSC(=N)N | > 128 | –
COC(=O)/C(=C/c1ccc(OC)cc1)CSC(=N)N | 32 (≈ 8.97 µg/mL) | –
COC(=O)/C(=C/c1ccccc1)CSC(=N)N | 64 (≈ 16 µg/mL) | –
COC(=O)/C(=C/c1ccccc1Cl)CSC(=N)N | > 128 | –
COC(=O)/C(=C/c1ccc([N+](=O)[O-])cc1)CSC(=N)Nc1ccccc1 | 4 (≈ 1.49 µg/mL) | MIC [2]: > 32 µM; MIC [3]: > 64 µM; IC50 (Vero): > 64 µM
COC(=O)/C(=C/c1cccc([N+](=O)[O-])c1)CSC(=N)Nc1ccccc1 | 16 (≈ 5.94 µg/mL) | –
COC(=O)/C(=C/c1ccccc1[N+](=O)[O-])CSC(=N)Nc1ccccc1 | 16 (≈ 5.94 µg/mL) | –
COC(=O)/C(=C/c1ccc2c(c1)OCO2)CSC(=N)Nc1ccccc1 | 16 (≈ 5.93 µg/mL) | –
COC(=O)/C(=C/c1ccc(OC)cc1)CSC(=N)Nc1ccccc1 | 16 (≈ 5.7 µg/mL) | –
COC(=O)/C(=C/c1ccc(C)cc1)CSC(=N)Nc1ccccc1 | 16 (≈ 5.45 µg/mL) | –
COC(=O)/C(=C/c1ccc(Cl)cc1)CSC(=N)Nc1ccccc1 | 8 (≈ 2.89 µg/mL) | –
COC(=O)/C(=C/c1ccc(F)cc1)CSC(=N)Nc1ccccc1 | 8 (≈ 2.76 µg/mL) | –
COC(=O)/C(=C/c1ccccc1)CS/C(=N\C(C)=O)NC(C)=O | 32 (≈ 10.7 µg/mL) | –
COC(=O)/C(=C/c1ccccc1Cl)CS/C(=N\C(C)=O)NC(C)=O | 32 (≈ 11.8 µg/mL) | –

From ChEMBL document CHEMBL2146363, “Allylic thiocyanates as a new class of antitubercular agents” (Bioorg Med Chem Lett, 2012)
